Square brackets hold non-standard residues; d marks the D form. Peptide text beside a SMILES is read from it. * marks the point of attachment. NMeF = CN[C@@H](Cc1ccccc1)C(=O)O; NMeV = CN[C@H](C(=O)O)C(C)C; X1 = C#CCCCC[C@H](C)C(=O)*; X2 = C#CCCC/C=C(\C)C(=O)*
Experiments:
Format in all cases: functional, organism-based
[1] = system: Leishmania donovani; experiment: Antileishmanial activity against Leishmania donovani LD-1S/MHOM/SD/00-1S amastigotes after 72 hrs by PicoGreen fluorescence assay
In short: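 Axenic amastigotes of WHO reference strain LD-1S/MHOM/SD/00-strain 1S; assay run as in earlier work.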

[2] = system: Plasmodium falciparum; experiment: Antimalarial activity against chloroquine-resistant Plasmodium falciparum Indochina W2 infected human erythrocytes assessed as uptake of PicoGreen after 48 hrs; settings: Indochina W2, 48 h
[3] = system: Trypanosoma cruzi; experiment: Antiparasitic activity against Trypanosoma cruzi Tulahuen C4 infected african green monkey Vero cells expressing beta-galctosidase after 5 days; settings: 120 h
In short: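 Parasite is a transgenic β-galactosidase-expressing Trypanosoma cruzi, Tulahuen strain clone C4; assay run as in earlier work.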

Structure (SMILES) | IC50 [1] [µM] | IC50 [2] [µM] | IC50 [3] [µM]
C[C@@H]1[C@H](O)[C@@H](C)/C=C/C=C/C=C/C=C/C=C/C=C/C=C/[C@H](O[C@@H]2O[C@H](C)[C@@H](O)[C@H](N)[C@@H]2O)C[C@@H]2O[C@](O)(C[C@@H](O)C[C@@H](O)[C@H](O)CC[C@@H](O)C[C@@H](O)CC(=O)O[C@H]1C)C[C@H](O)[C@H]2C(=O)O [AMPHOTERICIN B] | 0.1 | – | –
C#CCCCC[C@H](C)C(=O)N(C)[C@H](C(=O)N(C)[C@H](C(=O)N(C)[C@H](C(=O)N(C)[C@@H](Cc1ccccc1)C(N)=O)C(C)C)C(C)C)C(C)C [DRAGONAMIDE A] (X1-[NMeV][NMeV][NMeV][NMeF]-NH2) | 6.5 | > 10 | > 10
C#CCCCC[C@H](C)C(=O)N(C)[C@H](C(=O)N(C)[C@H](C(=O)N(C)[C@H](C(=O)N(C)[C@H](C(N)=O)C(C)C)C(C)C)C(C)C)C(C)C [DRAGONAMIDE B] (X1-[NMeV][NMeV][NMeV][NMeV]-NH2) | > 10 | > 10 | > 10
C#CCCC/C=C(\C)C(=O)N(C)[C@H](C(=O)N(C)[C@H](C(=O)N(C)[C@H](C(=O)N(C)[C@@H](Cc1ccccc1)C(N)=O)C(C)C)C(C)C)C(C)C [DRAGONAMIDE E] (X2-[NMeV][NMeV][NMeV][NMeF]-NH2) | 5.1 | > 10 | > 10
C/C(=C\C=C\C[C@H](C)C(Cl)(Cl)Cl)C(=O)N[C@H](c1nccs1)C(C)C [HERBAMIDE B] | 5.9 | > 10 | > 10
CC1CS(=O)(=O)CCN1/N=C/c1ccc([N+](=O)[O-])o1 (centres undefined) [NIFURTIMOX] | – | – | 13.5

Reference: ChEMBL document CHEMBL1154850, “Dragonamide E, a modified linear lipopeptide from Lyngbya majuscula with antileishmanial activity” (J Nat Prod, 2010)
